From ChEMBL document CHEMBL1811883, “The combination of 4-anilinoquinazoline and cinnamic acid: a novel mode of binding to the epidermal growth factor receptor tyrosine kinase” (Bioorg Med Chem, 2011)
Values after ≈ are worked out from the molar mass of the structure shown.

Legend:
[1] = test system: A549; experiment: Antiproliferative activity against human A549 cells after 48 hrs by MTT assay; assay type: functional, cell-based; conditions: A549, 48 h
How it was run: (§1)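 Cells exposed to compound at final concentrations from 0.01 to 100 (µg/mL per text) for 48 h. MTT (5 mg/mL in PBS) added for 6 h, then 10% SDS in 0.01 N HCl for a further 4 h at 37 °C. Absorbance read at 570 nm; survival expressed relative to untreated cells.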

[2] = test system: B16-F10; experiment: Antiproliferative activity against mouse B16F10 cells assessed as inhibition of serum-stimulated cell growth after 48 hrs by MTT assay; assay type: functional, cell-based; conditions: B16-F10, 48 h; how it was run: as §1
[3] = molecular target: Epidermal growth factor receptor (Homo sapiens, UniProt P00533); experiment: Inhibition of recombinant EGFR expressed in baculovirus infected Sf9 cells after 1 hr by DELFIA/time-resolved fluorimetry assay
Chain of Epidermal growth factor receptor (P00533 whole entry): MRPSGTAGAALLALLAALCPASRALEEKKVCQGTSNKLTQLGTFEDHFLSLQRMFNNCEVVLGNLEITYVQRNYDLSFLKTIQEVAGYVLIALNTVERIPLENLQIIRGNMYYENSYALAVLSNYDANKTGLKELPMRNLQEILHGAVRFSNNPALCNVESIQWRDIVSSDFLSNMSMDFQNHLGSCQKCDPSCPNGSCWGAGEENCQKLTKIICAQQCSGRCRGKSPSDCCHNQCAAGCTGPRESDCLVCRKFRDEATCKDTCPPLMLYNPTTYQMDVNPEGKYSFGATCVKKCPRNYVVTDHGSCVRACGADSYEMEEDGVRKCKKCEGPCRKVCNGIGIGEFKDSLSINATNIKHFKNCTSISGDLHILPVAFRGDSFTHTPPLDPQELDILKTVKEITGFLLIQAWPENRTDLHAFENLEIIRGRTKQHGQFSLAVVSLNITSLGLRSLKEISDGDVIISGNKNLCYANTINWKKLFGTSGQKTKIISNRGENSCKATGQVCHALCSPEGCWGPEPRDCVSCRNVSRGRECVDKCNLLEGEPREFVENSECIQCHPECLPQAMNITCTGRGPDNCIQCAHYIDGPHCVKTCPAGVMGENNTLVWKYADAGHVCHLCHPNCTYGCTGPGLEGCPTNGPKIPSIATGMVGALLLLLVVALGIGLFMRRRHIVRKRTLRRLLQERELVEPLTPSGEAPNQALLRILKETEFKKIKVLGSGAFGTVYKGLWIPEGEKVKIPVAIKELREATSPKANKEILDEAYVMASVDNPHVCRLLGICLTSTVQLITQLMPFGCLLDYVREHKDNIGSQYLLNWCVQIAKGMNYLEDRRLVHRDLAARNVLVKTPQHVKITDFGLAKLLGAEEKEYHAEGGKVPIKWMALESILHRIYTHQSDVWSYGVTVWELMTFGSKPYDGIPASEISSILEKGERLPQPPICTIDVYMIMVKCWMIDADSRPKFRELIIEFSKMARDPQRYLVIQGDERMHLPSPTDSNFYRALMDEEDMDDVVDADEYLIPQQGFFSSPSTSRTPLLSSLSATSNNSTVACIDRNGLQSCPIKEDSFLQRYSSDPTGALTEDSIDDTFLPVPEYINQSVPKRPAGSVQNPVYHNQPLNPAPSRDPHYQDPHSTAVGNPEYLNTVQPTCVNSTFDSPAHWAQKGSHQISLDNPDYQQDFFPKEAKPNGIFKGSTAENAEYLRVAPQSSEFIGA

[4] = test system: A431 (Homo sapiens); experiment: Antiproliferative activity against human A431 cells expressing EGFR assessed as inhibition of basal cell growth after 48 hrs by MTT assay; conditions: A431, 48 h

SMILES	IC50 [1]	IC50 [2]	IC50 [3]	IC50 [4]
O=C(/C=C/c1ccc(Cl)cc1)Nc1ccc2ncnc(Nc3cccc(Cl)c3)c2c1	12.4 µg/mL (≈ 28.6 µM)	9.97 µg/mL (≈ 22.9 µM)	–	–
COc1cccc(/C=C/C(=O)Nc2ccc3ncnc(Nc4cccc(Br)c4)c3c2)c1	2.05 µg/mL (≈ 4.31 µM)	0.87 µg/mL (≈ 1.83 µM)	6.02 µM	–
COc1ccc(/C=C/C(=O)Nc2ccc3ncnc(Nc4cccc(Br)c4)c3c2)cc1	3.36 µg/mL (≈ 7.07 µM)	1.24 µg/mL (≈ 2.61 µM)	7.22 µM	–
Nc1ccc2ncnc(Nc3cccc(Cl)c3)c2c1	–	–	–	47 µM
O=C(/C=C/c1ccc(Cl)cc1)Nc1ccc2ncnc(Nc3cccc(Br)c3)c2c1	1.06 µg/mL (≈ 2.21 µM)	0.38 µg/mL (≈ 0.792 µM)	1.21 µM	–
O=C(/C=C/c1ccccc1)Nc1ccc2ncnc(Nc3cccc(Br)c3)c2c1	3.96 µg/mL (≈ 8.89 µM)	1.45 µg/mL (≈ 3.26 µM)	–	–
O=C(/C=C/c1ccccc1Br)Nc1ccc2ncnc(Nc3cccc(Br)c3)c2c1	2.38 µg/mL (≈ 4.54 µM)	0.92 µg/mL (≈ 1.76 µM)	4.28 µM	–
O=C(/C=C/c1ccccc1Cl)Nc1ccc2ncnc(Nc3cccc(Cl)c3)c2c1	4.58 µg/mL (≈ 10.5 µM)	1.74 µg/mL (≈ 4 µM)	–	–
O=C(/C=C/c1ccccc1[N+](=O)[O-])Nc1ccc2ncnc(Nc3cccc(Br)c3)c2c1	0.92 µg/mL (≈ 1.88 µM)	0.338 µg/mL (≈ 0.689 µM)	1.02 µM	0.98 µM
O=C(/C=C/c1cccc([N+](=O)[O-])c1)Nc1ccc2ncnc(Nc3cccc(Br)c3)c2c1	–	–	0.12 µM	0.33 µM
O=C(/C=C/c1ccccc1Cl)Nc1ccc2ncnc(Nc3cccc(Br)c3)c2c1	6.63 µg/mL (≈ 13.8 µM)	2 µg/mL (≈ 4.17 µM)	–	–
COc1cccc(/C=C/C(=O)Nc2ccc3ncnc(Nc4cccc(Cl)c4)c3c2)c1	2.58 µg/mL (≈ 5.99 µM)	1.05 µg/mL (≈ 2.44 µM)	6.63 µM	–
Nc1ccc2ncnc(Nc3cccc(Br)c3)c2c1	–	–	–	42 µM
O=C(/C=C/c1cccc([N+](=O)[O-])c1)Nc1ccc2ncnc(Nc3cccc(Cl)c3)c2c1	–	–	0.19 µM	0.49 µM
O=C(/C=C/c1ccc(Br)cc1)Nc1ccc2ncnc(Nc3cccc(Cl)c3)c2c1	1.86 µg/mL (≈ 3.88 µM)	0.75 µg/mL (≈ 1.56 µM)	3.49 µM	–

More lines, now with the values ahead:

IC50 [1]	IC50 [2]	IC50 [3]	IC50 [4]	SMILES
1.49 µg/mL (≈ 3.3 µM)	0.671 µg/mL (≈ 1.49 µM)	2.81 µM	–	O=C(/C=C/c1cccc2ccccc12)Nc1ccc2ncnc(Nc3cccc(Cl)c3)c2c1
1.85 µg/mL (≈ 3.77 µM)	0.981 µg/mL (≈ 2 µM)	5.16 µM	1.34 µM	O=C(/C=C/c1ccc([N+](=O)[O-])cc1)Nc1ccc2ncnc(Nc3cccc(Br)c3)c2c1
5.63 µg/mL (≈ 11.7 µM)	1.65 µg/mL (≈ 3.44 µM)	–	–	O=C(/C=C/c1ccccc1Br)Nc1ccc2ncnc(Nc3cccc(Cl)c3)c2c1
15.3 µg/mL (≈ 29.2 µM)	10.7 µg/mL (≈ 20.3 µM)	–	–	O=C(/C=C/c1ccc(Br)cc1)Nc1ccc2ncnc(Nc3cccc(Br)c3)c2c1
0.78 µg/mL (≈ 1.75 µM)	0.3 µg/mL (≈ 0.673 µM)	–	0.75 µM	O=C(/C=C/c1ccccc1[N+](=O)[O-])Nc1ccc2ncnc(Nc3cccc(Cl)c3)c2c1
–	0.02 µg/mL (≈ 0.0508 µM)	–	–	C#Cc1cccc(Nc2ncnc3cc(OCCOC)c(OCCOC)cc23)c1 [ERLOTINIB]
1.58 µg/mL (≈ 3.94 µM)	0.68 µg/mL (≈ 1.7 µM)	3.61 µM	–	O=C(/C=C/c1ccccc1)Nc1ccc2ncnc(Nc3cccc(Cl)c3)c2c1
3.01 µg/mL (≈ 6.55 µM)	1.39 µg/mL (≈ 3.03 µM)	–	–	Cc1ccc(/C=C/C(=O)Nc2ccc3ncnc(Nc4cccc(Br)c4)c3c2)cc1
9.23 µg/mL (≈ 22.7 µM)	4.26 µg/mL (≈ 10.5 µM)	–	–	O=C(/C=C/c1cccs1)Nc1ccc2ncnc(Nc3cccc(Cl)c3)c2c1
4.66 µg/mL (≈ 10.3 µM)	2.51 µg/mL (≈ 5.56 µM)	–	–	O=C(/C=C/c1cccs1)Nc1ccc2ncnc(Nc3cccc(Br)c3)c2c1
3.55 µg/mL (≈ 7.47 µM)	1.28 µg/mL (≈ 2.69 µM)	7.71 µM	–	COc1ccccc1/C=C/C(=O)Nc1ccc2ncnc(Nc3cccc(Br)c3)c2c1
5.26 µg/mL (≈ 11.8 µM)	2.05 µg/mL (≈ 4.6 µM)	3.45 µM	2.13 µM	O=C(/C=C/c1ccc([N+](=O)[O-])cc1)Nc1ccc2ncnc(Nc3cccc(Cl)c3)c2c1
6.03 µg/mL (≈ 14.5 µM)	2.02 µg/mL (≈ 4.87 µM)	–	–	Cc1ccc(/C=C/C(=O)Nc2ccc3ncnc(Nc4cccc(Cl)c4)c3c2)cc1
